The target of data set [1] is T1, Corticotropin-releasing factor receptor 1 (Homo sapiens, UniProt P34998).
T1 sequence (P34998 whole entry): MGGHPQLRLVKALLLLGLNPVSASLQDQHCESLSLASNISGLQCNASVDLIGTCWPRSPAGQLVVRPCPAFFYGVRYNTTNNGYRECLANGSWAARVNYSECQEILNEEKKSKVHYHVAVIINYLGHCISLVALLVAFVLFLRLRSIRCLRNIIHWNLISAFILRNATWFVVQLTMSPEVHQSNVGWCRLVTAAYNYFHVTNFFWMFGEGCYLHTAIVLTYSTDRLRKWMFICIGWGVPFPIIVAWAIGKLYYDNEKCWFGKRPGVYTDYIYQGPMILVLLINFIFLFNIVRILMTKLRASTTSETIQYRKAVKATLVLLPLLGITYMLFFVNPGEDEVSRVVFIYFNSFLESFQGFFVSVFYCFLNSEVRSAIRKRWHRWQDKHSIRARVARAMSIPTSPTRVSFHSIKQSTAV
Briefly: Displacement of [125I]-sauvagine from human CRF-1 receptor expressed in human IMR-32 cells after 2 hrs by scintillation counting. The class given is cell-based. In short, it runs like this: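 Competition binding against 125I-sauvagine on membrane preparations from IMR-32 human neuroblastoma cells, which express CRF-1 endogenously. Modified from a published method.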
(In a radioligand displacement assay an active substance lowers the binding of a labelled ligand.)

Data set [2] is described as follows: Half life in human microsomes. The class given is ADME, Microsome. In short, it runs like this:
(§1)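 Stability in human or rat liver microsomes; half-life (T1/2, min) of compound turnover reported.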

A short description of data set [3]: Half life in rat microsomes. The class given is ADME, Microsome. In short, it runs like this: as §1
Data set [4] addresses T1, Corticotropin-releasing factor receptor 1. Briefly: Antagonist activity at human CRF-1 receptor. The class given is functional.

Some results are limits rather than exact numbers.

From ChEMBL document CHEMBL1806459, “Discovery of N-(1-ethylpropyl)-[3-methoxy-5-(2-methoxy-4-trifluoromethoxyphenyl)-6-methyl-pyrazin-2-yl]amine 59 (NGD 98-2): an orally active corticotropin releasing factor-1 (CRF-1) receptor antagonist” (J Med Chem, 2011) come the findings set out here.

With `CCc1nc(-c2ccc(OC)cc2C(F)(F)F)c(CC)nc1NC(CC)CC`, in data set [1], the Ki (usually the dissociation constant of the complex between target and ligand, obtained from inhibition or displacement) worked out at 4.4 nM. In addition, the half-life (as a rule, the time needed for the level to fall by half in the phase considered) was 12 min in data set [2] and 4.3 min in data set [3].
Taken in the same sequence, the figures for `CCC(CC)Nc1nc(C)c(-c2ccc(Cl)cc2Cl)nc1C` were 27 nM, 29 min and 3.2 min.
In the case of `CCc1nc(-c2ccc(Cl)cc2Cl)c(CC)nc1OC(CC)CC`, in data set [1], affinity was put at a Ki of 46 nM. Besides, the figures for the half-life in data set [2] and in data set [3] were 10 min and 2.5 min, respectively.
In data set [1], `CCCCc1nc(-c2ccc(Cl)cc2Cl)c(CC)nc1NC(CC)CC` showed a Ki of 3660 nM. For the same compound, the half-life in data set [2] turned out to be 22 min; in data set [3], 4.2 min.
`CCc1nc(-c2ccc(OC(F)F)cc2Cl)c(OC)nc1NC(CC)CC`: the affinity in data set [1], expressed as Ki, was 2.5 nM. Moreover, the half-life in data set [2] is 120 min; in data set [3], 17 min.
On the same counts, the results for `CCc1nc(NC(CC)CC)c(OC)nc1-c1ccc(C(F)(F)F)cc1OC` are 4.4 nM, 73 min and 23 min.
The compound `CCc1nc(NC(CC)CC)c(C)nc1-c1ccc(Cl)cc1Cl` displayed a Ki in data set [1] of 54 nM. Besides, the half-life in data set [2] came out at 27 min; in data set [3], 11 min.
For `CCCC(CCC)N1CCn2nc(-c3ccc(Cl)cc3Cl)c3nc(C)cc1c32`, the affinity in data set [4], expressed as Ki, was 4 nM.
`CCc1nc(N(CC2CC2)CC2CC2)c(CC)nc1-c1ccc(Cl)cc1Cl` registered an inhibition constant (Ki) in data set [1] of 26 nM. The half-life in data set [2] is 8 min; in data set [3] it was less than 1 min.
Consider `CCC(CC)Nc1nc(OC)c(-c2ccc(Cl)cc2Cl)nc1OC`, for which, in data set [1], the Ki stood at 8.4 nM. The half-life in data set [2] came out at 16 min; in data set [3], 2.5 min.
For `CCc1nc(-c2ccc(OC(C)C)cc2OC)c(CC)nc1NC(CC)CC`, the Ki in data set [1] was determined as 4.2 nM. Besides, the half-life was 11 min in data set [2] and less than 1 min in data set [3].
Taken in the same sequence, the figures for `CCC(CC)Nc1nc(OC)c(-c2ccc(Cl)cc2Cl)nc1C` were 14.4 nM, 56 min and 17 min.
On to `CCOc1ccc(-c2nc(OC)c(NC(CC)CC)nc2C)c(Cl)c1`, for which the Ki in data set [1] amounted to 5.9 nM. The half-life in data set [2] turned out to be 120 min; in data set [3], 47 min.
Consider `CCc1nc(-c2ccc(Cl)cc2Cl)c(CC)nc1CC(CC)CC`, for which the Ki in data set [1] stood at 68 nM. The half-life in data set [2] amounted to 13 min; in data set [3], 2.5 min.
In data set [1], `CCc1nc(-c2cnc(OC)nc2OC)c(CC)nc1NC(CC)CC` yielded a Ki of 17.2 nM. In addition, the half-life in data set [2] was 7 min; in data set [3], less than 1 min.
`CCc1nc(-c2ccc(Cl)cc2Cl)c(CC)nc1NC(C1CC1)C1CC1`: the affinity in data set [1], expressed as Ki, was 3.7 nM. Besides, the half-life in data set [2] was 11 min; in data set [3] it was 2.5 min.
`CCc1nc(-c2ccc(Cl)cc2Cl)c(OC)nc1NC(CC)CC` displayed a Ki in data set [1] of 8 nM. Further, the half-life in data set [2] amounted to 42 min; in data set [3] it was 11 min.
In turn, `CCc1nc(-c2ccc(Cl)cc2Cl)c(CC)nc1SC(C)CC` (stereo unspecified) registered a Ki in data set [1] of 401 nM. The half-life in data set [2] is 17 min; in data set [3] it was 4.1 min.
For `CCc1nc(-c2ccc(OC)cc2Cl)c(OC)nc1NC(CC)CC`, the Ki in data set [1] is 1.1 nM. This compound also came in with a half-life in data set [2] of 120 min.
Compound `CCc1nc(NC(CC)CC)c(OC)nc1-c1ccc(Cl)cc1Cl` gave a Ki in data set [1] of 5.9 nM. This compound had a half-life in data set [2] of 35 min.
For `CCc1nc(-c2ccc(OC)cc2OC(F)(F)F)c(CC)nc1NC(CC)CC`, affinity in data set [1] was put at a Ki of 4.1 nM. Further, the values for the half-life in data set [2] and in data set [3] were 16 min and 4.1 min, respectively.
As for `CCc1nc(NC(CC)CC)c(OC)nc1-c1ccc(OC(F)F)cc1Cl`, in data set [1], the affinity corresponds to a Ki of 1.4 nM. Also, the half-life in data set [2] was 120 min; in data set [3] it was 47 min.
`CCc1nc(-c2ccc(Cl)cc2Cl)c(CC)nc1NC(COC)COC`: in data set [1], the Ki was 224 nM. Also, the half-life stood at 9 min in data set [2] and 2.5 min in data set [3].
Consider `CCc1nc(-c2ccc(OC)cc2OC)c(CC)nc1NC(CC)CC`, for which the Ki in data set [1] was 7.3 nM. Moreover, the half-life in data set [2] came out at 8 min; in data set [3], 2.5 min.
`CCc1nc(-c2ccc(C(F)(F)F)cc2OC)c(CC)nc1NC(CC)CC` had a Ki in data set [1] of 5.6 nM. The compound also displayed a half-life in data set [2] of 11 min.
Take `CCc1cc(OC)ccc1-c1nc(OC)c(NC(CC)CC)nc1CC`: the Ki in data set [1] was determined as 1.9 nM. Besides, the half-life in data set [2] and in data set [3] was 120 min throughout.
In data set [1], `CCc1nc(-c2ccc(Cl)cc2Cl)c(C)nc1NC(CC)CC` came in with a Ki of 8.6 nM. Besides, the figures for the half-life in data set [2] and in data set [3] were 18 min and 4.2 min, respectively.
For the compound `CCC(CC)Nc1nc(C)c(-c2ccc(Cl)cc2Cl)nc1OC`, the affinity in data set [1] corresponds to a Ki of 4.3 nM.
`CCCN(CCN(C)C)c1nc(CC)c(-c2ccc(Cl)cc2Cl)nc1CC`: the Ki in data set [1] is 1540 nM. The half-life in data set [2] is 5 min; in data set [3], less than 1 min.
With `CCc1nc(NC(CC)CC)cnc1-c1ccc(Cl)cc1Cl`, the affinity in data set [1] corresponds to a Ki of 545 nM. The same compound had a half-life in data set [2] of 28 min.
Regarding `CCc1nc(NC(CC)CC)c(Cl)nc1-c1ccc(Cl)cc1Cl`, the affinity in data set [1] corresponds to a Ki of 71 nM. Also, the half-life in data set [2] is 10 min; in data set [3], less than 1 min.
On the same counts, the results for `CCc1nc(NC(CC)CC)c(F)nc1-c1ccc(Cl)cc1Cl` are 167 nM, 73 min and 21 min.
Compound `CCc1nc(NC(CC)CC)c(OC)nc1-c1ccc(OC)cc1C(F)(F)F` returned a Ki in data set [1] of 2.2 nM. Moreover, the half-life in data set [2] and in data set [3] was 120 min each time.
`CCC(CC)Nc1nc(C)c(-c2ccc(C(F)(F)F)cc2OC)nc1OC` gave a Ki in data set [1] of 1.3 nM. Besides, the half-life in data set [2] and in data set [3] was 120 min each time.
In turn, `CCC(CC)Nc1nc(C)c(-c2ccc(OC(F)F)cc2Cl)nc1OC` displayed a Ki in data set [1] of 4.6 nM. Moreover, the values for the half-life in data set [2] and in data set [3] were 120 min and 48 min, respectively.
On to `CCc1nc(-c2ccc(OC(F)(F)F)cc2OC)c(OC)nc1NC(CC)CC`, for which the Ki in data set [1] came out at 6.1 nM. Besides, the half-life in data set [2] was determined as 52 min; in data set [3], 36 min.
In data set [1], `CCOc1ccc(-c2nc(CC)c(NC(CC)CC)nc2CC)c(OC)c1` returned a Ki of 7.8 nM.
`CCc1nc(-c2ccc(C)cc2OC)c(CC)nc1NC(CC)CC` gave a Ki in data set [1] of 23.7 nM. The half-life in data set [2] is 11 min; in data set [3], less than 1 min.
Turning to `CCCN(CCC)c1c(C)ncc2c(-c3ccc(Cl)cc3Cl)cccc12`, affinity in data set [4] was put at a Ki of 103 nM.
As to `COCC(COC)Nc1nc(C)nc2c(-c3ccc(Cl)cc3Cl)c(C)nn12`, in data set [4], the Ki turned out to be 2 nM.
Regarding `CCc1nc(-c2ccc(OC)nc2OC)c(CC)nc1NC(CC)CC`, in data set [1], the Ki stood at 11.6 nM. Moreover, the half-life in data set [2] amounted to 9 min; in data set [3] it was 2.5 min.
In turn, `CCc1nc(-c2cnc(C)cc2N(C)C)c(CC)nc1NC(CC)CC` yielded a Ki in data set [1] of 7.6 nM. For the same compound, the half-life is 7 min in data set [2] and less than 1 min in data set [3].
As for `CCCN(CC1CC1)c1nc(CC)c(-c2ccc(Cl)cc2Cl)nc1CC`, the Ki in data set [1] was 19.2 nM. The half-life in data set [2] is 12 min; in data set [3], 4.2 min.
In the case of `CCc1nc(N(CCOC)CCOC)c(CC)nc1-c1ccc(Cl)cc1Cl`, the Ki in data set [1] is 128 nM. Besides, the half-life in data set [2] was 2 min; in data set [3], less than 1 min.
Take `CCc1nc(-c2ccc(OC(F)(F)F)cc2OC)c(CC)nc1NC(CC)CC`: the affinity in data set [1], expressed as Ki, was 7.2 nM. Further, the half-life worked out at 13 min in data set [2] and 2.5 min in data set [3].
On to `CCc1nc(NC(CC)CC)c(I)nc1-c1ccc(Cl)cc1Cl`, for which the affinity in data set [1] corresponds to a Ki of 12 nM.
Regarding `CCc1nc(-c2ccc(Cl)cc2Cl)c(CC)nc1NC(C)CN(C)C` (stereo unspecified), the affinity in data set [1], expressed as Ki, was 489 nM. Besides, the half-life in data set [2] is 7 min; in data set [3], less than 1 min.
Consider `CCOc1nc(-c2ccc(Cl)cc2Cl)c(CC)nc1NC(CC)CC`, for which affinity in data set [1] was put at a Ki of 151 nM. In addition, the half-life amounted to 120 min in data set [2] and 74 min in data set [3].
In data set [1], `CCc1nc(-c2ccc(OC)cc2O)c(CC)nc1NC(CC)CC` returned a Ki of 1180 nM. In addition, the half-life came out at 18 min in data set [2] and 5.9 min in data set [3].
